Converted amounts (≈) assume the structure as drawn.
Columns and labels:
Type in all cases: functional
[1] = test system: Pseudomonas aeruginosa; experiment: Antibacterial activity against Pseudomonas aeruginosa ATCC 27853 by conventional agar dilution method
How it was run: (§1)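 Inoculum: 3–5 colonies suspended to 0.5 McFarland, then diluted 1000-fold to 1.5 · 10⁵ CFU/mL. Compounds dissolved in DMSO, diluted with water to stock, then serially doubled in Mueller–Hinton broth to 1000, 512, 256, 128, 64, 32, 16, 8, 4 and 2 in a 12-well series. Equal volumes of dilution and bacterial suspension were combined. DMSO-only medium served as solvent control. Sulfamethoxazole was the reference.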

[2] = test system: Staphylococcus aureus; experiment: Antibacterial activity against Staphylococcus aureus […] by conventional agar dilution method; how it was run: as §1
[3] = test system: Staphylococcus aureus; experiment: Antibacterial activity against Staphylococcus aureus isolate by conventional agar dilution method; how it was run: as §1
[4] = test system: Enterococcus faecium; experiment: Antibacterial activity against Enterococcus faecium isolate by conventional agar dilution method; how it was run: as §1
[5] = test system: Klebsiella pneumoniae; experiment: Antibacterial activity against Klebsiella pneumoniae isolate by conventional agar dilution method; how it was run: as §1
[6] = test system: Escherichia coli; experiment: Antibacterial activity against Escherichia coli isolate by conventional agar dilution method; how it was run: as §1

Structure (SMILES) | MIC [1] | MIC [2] | MIC [3] | MIC [4] | MIC [5] | MIC [6]
O=C(NS(=O)(=O)c1ccccc1)c1ccccc1 | 256 µg/mL (≈ 980 µM) | 256 µg/mL (≈ 980 µM) | 500 µg/mL (≈ 1910 µM) | 256 µg/mL (≈ 980 µM) | 256 µg/mL (≈ 980 µM) | 256 µg/mL (≈ 980 µM)
CCCCC(=O)NS(=O)(=O)c1ccccc1 | > 1000 µg/mL | > 1000 µg/mL | > 1000 µg/mL | > 1000 µg/mL | > 1000 µg/mL | > 1000 µg/mL
CCC(=O)NS(=O)(=O)c1ccc(C)cc1 | 500 µg/mL (≈ 2200 µM) | 64 µg/mL (≈ 282 µM) | 128 µg/mL (≈ 563 µM) | 64 µg/mL (≈ 282 µM) | 500 µg/mL (≈ 2200 µM) | 128 µg/mL (≈ 563 µM)
CS(=O)(=O)NC(=O)c1ccccc1 | 500 µg/mL (≈ 2510 µM) | 500 µg/mL (≈ 2510 µM) | 256 µg/mL (≈ 1280 µM) | 256 µg/mL (≈ 1280 µM) | 500 µg/mL (≈ 2510 µM) | 256 µg/mL (≈ 1280 µM)
CC(=O)NS(=O)(=O)c1ccccc1 | > 1000 µg/mL | > 1000 µg/mL | > 1000 µg/mL | > 1000 µg/mL | > 1000 µg/mL | > 1000 µg/mL
Cc1cc(NS(=O)(=O)c2ccc(N)cc2)no1 [SULFAMETHOXAZOLE] | 8 µg/mL (≈ 31.6 µM) | 2 µg/mL (≈ 7.9 µM) | 4 µg/mL (≈ 15.8 µM) | 4 µg/mL (≈ 15.8 µM) | 8 µg/mL (≈ 31.6 µM) | 2 µg/mL (≈ 7.9 µM)

The next lines start with the values.

MIC [1] | MIC [2] | MIC [3] | MIC [4] | MIC [5] | MIC [6] | Structure (SMILES)
256 µg/mL (≈ 930 µM) | 256 µg/mL (≈ 930 µM) | 256 µg/mL (≈ 930 µM) | 128 µg/mL (≈ 465 µM) | 256 µg/mL (≈ 930 µM) | 64 µg/mL (≈ 232 µM) | Cc1ccc(S(=O)(=O)NC(=O)c2ccccc2)cc1
> 1000 µg/mL | > 1000 µg/mL | > 1000 µg/mL | > 1000 µg/mL | > 1000 µg/mL | > 1000 µg/mL | CCCCC(=O)NS(=O)(=O)c1ccc(C)cc1
500 µg/mL (≈ 2340 µM) | 128 µg/mL (≈ 600 µM) | 256 µg/mL (≈ 1200 µM) | 64 µg/mL (≈ 300 µM) | 256 µg/mL (≈ 1200 µM) | 256 µg/mL (≈ 1200 µM) | CCC(=O)NS(=O)(=O)c1ccccc1

Source: ChEMBL document CHEMBL1150303, “Synthesis, in vitro antibacterial and carbonic anhydrase II inhibitory activities of N-acylsulfonamides using silica sulfuric acid as an efficient catalyst under both solvent-free and heterogeneous conditions” (2008)
